# Experiments:
# Centromere protein E = Centromere protein E (Canis lupus familiaris, UniProt A0A8P0P634); experiment: Binding affinity to wild-type dog CENP-E assessed as inhibition constant
# BE(2)-C = experiment: Anticancer activity against human BE2C cells assessed as cell growth inhibition measured after 72 hrs by DAPI staining based analysis; type: functional
# How it was run: (§1)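 Cells were seeded and, after 24 h, DNA content was read as T0. Cells were then exposed to varying drug concentrations for a further 72 h (T72). Fixed cells were DAPI-stained and DNA content measured by automated imaging. T72 values were normalized to T0. GI50 is the concentration giving 50% growth inhibition between T0 and Ymax, obtained by curve fitting.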
# BFTC-905 = experiment: Anticancer activity against human BFTC-905 cells assessed as cell growth inhibition measured after 72 hrs by DAPI staining based analysis; type: functional; how it was run: as §1
# [1] = Anticancer activity against human BM-1604 cells assessed as cell growth inhibition measured after 72 hrs by DAPI staining based analysis; type: functional
# How it was run: (§2)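 Cells were seeded, and DNA content at 24 h after seeding (T0) was read by imaging of fixed, DAPI-stained cells. Cells were then exposed to a range of drug concentrations for a further 72 h (T72) and DNA content was read again. T72 values were normalized to T0, and GI50 was taken from curve fits as the concentration giving 50% growth inhibition relative to T0 and Ymax.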
# [2] = Anticancer activity against human C4-1 cells assessed as cell growth inhibition measured after 72 hrs by DAPI staining based analysis; type: functional; how it was run: as §2
# DoTc2-4510 = experiment: Anticancer activity against human DoTc2-4510 cells assessed as cell growth inhibition measured after 72 hrs by DAPI staining based analysis; type: functional
# How it was run: (§3)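 Cells seeded, DAPI-stained DNA content of fixed cells read by imaging 24 h after seeding (T0), and again after a further 72 h exposure to a range of drug concentrations (T72). T72 values were normalized to T0. Curve fits gave the concentration producing 50% growth inhibition relative to T0 and Ymax (GI50).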
# GCT = experiment: Anticancer activity against human GCT cells assessed as cell growth inhibition measured after 72 hrs by DAPI staining based analysis; type: functional; how it was run: as §3
# Hep 3B2 = experiment: Anticancer activity against human Hep3B cells assessed as cell growth inhibition measured after 72 hrs by DAPI staining based analysis; type: functional
# HN5 = experiment: Anticancer activity against human HN5 cells assessed as cell growth inhibition measured after 72 hrs by DAPI staining based analysis; type: functional
# HuT78 = experiment: Anticancer activity against human HuT78 cells assessed as cell growth inhibition measured after 72 hrs by DAPI staining based analysis; type: functional
# IGROV-1 = experiment: Anticancer activity against human IGROV-1 cells assessed as cell growth inhibition measured after 72 hrs by DAPI staining based analysis; type: functional
# NCI-H187 = experiment: Anticancer activity against human NCI-H187 cells assessed as cell growth inhibition measured after 72 hrs by DAPI staining based analysis; type: functional
# NCI-H295R = experiment: Anticancer activity against human NCI-H295R cells assessed as cell growth inhibition measured after 72 hrs by DAPI staining based analysis; type: functional
# NCI-H630 = experiment: Anticancer activity against human NCI-H630 cells assessed as cell growth inhibition measured after 72 hrs by DAPI staining based analysis; type: functional
# [3] = Anticancer activity against human RDES cells assessed as cell growth inhibition measured after 72 hrs by DAPI staining based analysis; type: functional; conditions: RD-ES
# SiHa = experiment: Anticancer activity against human SiHa cells assessed as cell growth inhibition measured after 72 hrs by DAPI staining based analysis; type: functional
# SNU1 = experiment: Anticancer activity against human SNU1 cells assessed as cell growth inhibition measured after 72 hrs by DAPI staining based analysis; type: functional
# SNU-387 = experiment: Anticancer activity against human SNU-387 cells assessed as cell growth inhibition measured after 72 hrs by DAPI staining based analysis; type: functional
# ST486 = experiment: Anticancer activity against human ST486 cells assessed as cell growth inhibition measured after 72 hrs by DAPI staining based analysis; type: functional
# SW1990 = experiment: Anticancer activity against human SW1990 cells assessed as cell growth inhibition measured after 72 hrs by DAPI staining based analysis; type: functional
# SW-620 = experiment: Anticancer activity against human SW620 cells assessed as cell growth inhibition measured after 72 hrs by DAPI staining based analysis; type: functional
# [4] = Anticancer activity against human TE 381.T cells assessed as cell growth inhibition measured after 72 hrs by DAPI staining based analysis; type: functional
# [5] = Anticancer activity against human BC-2 cells assessed as cell doubling measured for 72 hrs by DAPI staining based analysis; type: functional
# CAKI-2 = experiment: Anticancer activity against human CAKI-2 cells assessed as cell doubling measured for 72 hrs by DAPI staining based analysis; type: functional
# CAL-62 = experiment: Anticancer activity against human CAL-62 cells assessed as cell doubling measured for 72 hrs by DAPI staining based analysis; type: functional
# [6] = Anticancer activity against human CML-T1 cells assessed as cell doubling measured for 72 hrs by DAPI staining based analysis; type: functional
# DLD-1 = experiment: Anticancer activity against human DLD-1 cells assessed as cell doubling measured for 72 hrs by DAPI staining based analysis; type: functional
# EKVX = experiment: Anticancer activity against human EKVX cells assessed as cell doubling measured for 72 hrs by DAPI staining based analysis; type: functional
# HCC70 = experiment: Anticancer activity against human HCC70 cells assessed as cell doubling measured for 72 hrs by DAPI staining based analysis; type: functional
# HepG2 = experiment: Anticancer activity against human HepG2 cells assessed as cell doubling measured for 72 hrs by DAPI staining based analysis; type: functional
# [7] = Anticancer activity against human KPL-1 cells assessed as cell doubling measured for 72 hrs by DAPI staining based analysis; type: functional
# MCF7 = experiment: Anticancer activity against human MCF7 cells assessed as cell doubling measured for 72 hrs by DAPI staining based analysis; type: functional
# OV-90 = experiment: Anticancer activity against human OV-90 cells assessed as cell doubling measured for 72 hrs by DAPI staining based analysis; type: functional
# SK-N-AS = experiment: Anticancer activity against human SK-N-AS cells assessed as cell doubling measured for 72 hrs by DAPI staining based analysis; type: functional
# SK-N-DZ = experiment: Anticancer activity against human SK-N-DZ cells assessed as cell doubling measured for 72 hrs by DAPI staining based analysis; type: functional
# SW780 = experiment: Anticancer activity against human SW780 cells assessed as cell doubling measured for 72 hrs by DAPI staining based analysis; type: functional
# Y79 = experiment: Anticancer activity against human Y79 cells assessed as cell doubling measured for 72 hrs by DAPI staining based analysis; type: functional
# [8] = Antitumor activity against human MV-522 cells in xenograft model assessed as difference between median time to endpoint time of treated versus control group at 125 mg/kg; type: functional
# MX1 = experiment: Antitumor activity against human MX1 cells in xenograft model assessed as difference between median time to endpoint time of treated versus control group at 62.5 mg/kg; type: functional
# SK-OV-3 = experiment: Antitumor activity against human SK-OV-3 cells in xenograft model assessed as difference between median time to endpoint time of treated versus control group at 62.5 mg/kg; type: functional
# A549 = experiment: Antitumor activity against human A549 cells in xenograft model assessed as tumor growth delay at 62.5 mg/kg relative to control; type: functional
# Sequence of Centromere protein E (A0A8P0P634 whole entry): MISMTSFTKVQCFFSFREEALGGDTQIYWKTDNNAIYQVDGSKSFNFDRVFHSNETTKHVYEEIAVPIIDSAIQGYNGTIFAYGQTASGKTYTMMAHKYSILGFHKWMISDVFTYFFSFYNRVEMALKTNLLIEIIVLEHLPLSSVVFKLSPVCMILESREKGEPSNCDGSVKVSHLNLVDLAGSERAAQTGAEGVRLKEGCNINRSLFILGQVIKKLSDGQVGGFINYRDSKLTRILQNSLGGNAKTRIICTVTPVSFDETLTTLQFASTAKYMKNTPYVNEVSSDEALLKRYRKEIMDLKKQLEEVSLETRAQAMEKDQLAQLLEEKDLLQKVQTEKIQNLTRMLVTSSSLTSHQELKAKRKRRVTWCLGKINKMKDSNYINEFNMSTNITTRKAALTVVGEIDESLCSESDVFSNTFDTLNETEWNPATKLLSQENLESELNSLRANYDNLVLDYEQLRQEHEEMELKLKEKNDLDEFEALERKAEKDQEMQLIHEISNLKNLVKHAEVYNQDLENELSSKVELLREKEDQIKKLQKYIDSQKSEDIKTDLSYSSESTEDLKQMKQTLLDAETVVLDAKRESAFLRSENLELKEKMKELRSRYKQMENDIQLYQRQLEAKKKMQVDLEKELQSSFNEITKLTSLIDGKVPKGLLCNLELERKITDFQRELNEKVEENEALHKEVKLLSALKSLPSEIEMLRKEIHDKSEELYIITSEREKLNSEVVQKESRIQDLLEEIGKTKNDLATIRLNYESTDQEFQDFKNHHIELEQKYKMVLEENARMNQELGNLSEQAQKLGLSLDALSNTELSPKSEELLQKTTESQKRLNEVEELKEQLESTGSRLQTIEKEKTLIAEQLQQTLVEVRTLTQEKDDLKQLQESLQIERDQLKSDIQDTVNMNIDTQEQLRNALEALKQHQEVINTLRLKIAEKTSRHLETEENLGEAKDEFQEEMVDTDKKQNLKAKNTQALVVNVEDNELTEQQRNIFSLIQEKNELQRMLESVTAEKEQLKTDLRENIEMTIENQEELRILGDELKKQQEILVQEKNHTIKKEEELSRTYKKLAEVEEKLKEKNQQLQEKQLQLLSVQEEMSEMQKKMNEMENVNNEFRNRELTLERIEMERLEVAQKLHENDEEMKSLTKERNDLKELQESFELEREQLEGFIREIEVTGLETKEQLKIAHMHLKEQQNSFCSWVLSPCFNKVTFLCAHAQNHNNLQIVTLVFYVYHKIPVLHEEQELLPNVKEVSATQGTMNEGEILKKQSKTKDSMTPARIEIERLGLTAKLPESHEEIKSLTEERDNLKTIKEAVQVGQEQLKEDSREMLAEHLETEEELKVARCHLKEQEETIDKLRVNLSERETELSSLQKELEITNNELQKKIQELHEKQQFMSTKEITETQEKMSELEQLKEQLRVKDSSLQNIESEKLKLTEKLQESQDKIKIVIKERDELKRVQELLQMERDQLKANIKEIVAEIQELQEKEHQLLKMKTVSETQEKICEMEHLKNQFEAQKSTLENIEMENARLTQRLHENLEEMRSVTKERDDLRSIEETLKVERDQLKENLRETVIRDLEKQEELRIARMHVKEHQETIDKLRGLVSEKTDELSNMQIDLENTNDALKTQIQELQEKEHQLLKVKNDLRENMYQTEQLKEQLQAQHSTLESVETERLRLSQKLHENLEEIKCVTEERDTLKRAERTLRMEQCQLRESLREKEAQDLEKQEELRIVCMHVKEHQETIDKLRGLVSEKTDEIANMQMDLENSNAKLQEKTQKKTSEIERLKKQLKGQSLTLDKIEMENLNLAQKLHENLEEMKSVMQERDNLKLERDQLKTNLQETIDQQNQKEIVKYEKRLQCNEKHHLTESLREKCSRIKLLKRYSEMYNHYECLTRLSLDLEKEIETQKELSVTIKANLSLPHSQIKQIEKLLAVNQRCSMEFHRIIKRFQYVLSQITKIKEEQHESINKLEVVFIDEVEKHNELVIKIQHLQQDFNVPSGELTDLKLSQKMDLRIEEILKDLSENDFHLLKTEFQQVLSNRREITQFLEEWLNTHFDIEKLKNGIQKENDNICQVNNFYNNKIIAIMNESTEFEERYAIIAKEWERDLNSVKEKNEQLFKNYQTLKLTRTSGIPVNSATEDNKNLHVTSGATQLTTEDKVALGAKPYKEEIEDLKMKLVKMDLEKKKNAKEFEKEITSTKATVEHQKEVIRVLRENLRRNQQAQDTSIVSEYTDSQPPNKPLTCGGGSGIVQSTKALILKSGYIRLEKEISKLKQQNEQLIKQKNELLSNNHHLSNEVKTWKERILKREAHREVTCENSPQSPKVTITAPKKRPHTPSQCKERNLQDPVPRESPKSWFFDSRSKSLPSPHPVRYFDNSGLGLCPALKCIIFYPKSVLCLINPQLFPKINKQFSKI
smiles,measurement,setting,value
CC(C)Oc1ccc(C(=O)N[C@H](CNC(=O)CN(C)C)Cc2ccc(-c3cn4cccc([C@H](C)O)c4n3)cc2)cc1Cl [GSK-923295A],Ki,Centromere protein E,1.6 nM
same,GI50,BE(2)-C,93 nM
same,GI50,BFTC-905,30 nM
same,GI50,[1],40 nM
same,GI50,[2],42 nM
same,GI50,DoTc2-4510,33 nM
same,GI50,GCT,23 nM
same,GI50,Hep 3B2,164 nM
same,GI50,HN5,118 nM
same,GI50,HuT78,40 nM
same,GI50,IGROV-1,31 nM
same,GI50,NCI-H187,68 nM
same,GI50,NCI-H295R,298 nM
same,GI50,NCI-H630,47 nM
same,GI50,[3],63 nM
same,GI50,SiHa,29 nM
same,GI50,SNU1,> 10000 nM
same,GI50,SNU-387,32 nM
same,GI50,ST486,26 nM
same,GI50,SW1990,127 nM
same,GI50,SW-620,47 nM
same,GI50,[4],27 nM
same,Activity,[5],1.94
same,Activity,CAKI-2,1.63
same,Activity,CAL-62,3.31
same,Activity,[6],2.88
same,Activity,DLD-1,4.11
same,Activity,EKVX,2.69
same,Activity,HCC70,1.35
same,Activity,HepG2,2.45
same,Activity,[7],2.47
same,Activity,MCF7,1.65
same,Activity,OV-90,1.87
same,Activity,SK-N-AS,2.37
same,Activity,SK-N-DZ,1.81
same,Activity,SW780,2.73
same,Activity,Y79,4.11
same,Time,[8],26.3 days
same,Time,MX1,1.4 days
same,Time,SK-OV-3,71.6 days
same,Activity,A549,11%
